Activity calls are given as the source filed them. The calls are words filed in the database; no cut-off is given here.
Tests used:
[1] = tested on: SK-OV-3; assay: Antiproliferative activity against human SK-OV-3 cells assessed as reduction in number of cells at 25 to 75 nM after 24 hrs; type: functional, cell-based; conditions: dose 25-75 nM
Outline: (§1)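 Cells were grown in 12-well plates in RPMI 1640 with 10% FBS and treated with 0, 25, 50 or 75 nM inhibitor for 24 h. They were then trypsinized and counted with a Coulter counter. Data are mean ± SD of triplicates.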

[2] = tested on: OVCAR-3; assay: Antiproliferative activity against human OVCAR-3 cells assessed as reduction in number of cells at 25 to 75 nM after 24 hrs; type: functional, cell-based; conditions: dose 25-75 nM; outline: as §1
[3] = tested on: SK-OV-3; assay: Antiproliferative activity against human SK-OV-3 cells assessed as reduction in number of cells at 75 nM after 24 to 72 hrs; type: functional, cell-based; conditions: time 24-72 hrs
Outline: (§2)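 For 72-h growth curves, cells in 12-well plates in RPMI 1640 with 10% FBS were grown with or without 75 nM inhibitor. Cell numbers were determined by Coulter counting after trypsinization. Data are mean ± SD of triplicates.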

[4] = tested on: OVCAR-3; assay: Antiproliferative activity against human OVCAR-3 cells assessed as reduction in number of cells at 75 nM after 24 to 72 hrs; type: functional, cell-based; conditions: time 24-72 hrs; outline: as §2
[5] = tested on: HEY; assay: Antiproliferative activity against human HEY cells assessed as reduction in number of cells at 75 nM after 24 to 72 hrs; type: functional, cell-based; conditions: time 24-72 hrs; outline: as §2
[6] = tested on: A2780; assay: Antiproliferative activity against human A2780 cells assessed as reduction in number of cells at 75 nM after 24 to 72 hrs; type: functional, cell-based; conditions: time 24-72 hrs; outline: as §2
[7] = tested on: OVCAR-3; assay: Antiproliferative activity against human OVCAR-3 cells assessed as reduction in cell viability after 72 hrs by MTT assay; type: functional, cell-based; conditions: OVCAR-3, 72 h
Outline: (§3)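 Cells in RPMI 1640 with 10% FBS were exposed to inhibitor over a range up to 10 µM for 72 h. Viability was read by MTT staining with absorbance at 570 nm, and IC50 was obtained by curve fitting. Data are mean ± SD of triplicates, representative of 3 independent experiments.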

[8] = tested on: SK-OV-3; assay: Antiproliferative activity against human SK-OV-3 cells assessed as reduction in cell viability after 72 hrs MTT assay; type: functional, cell-based; conditions: SK-OV-3, 72 h; outline: as §3
[9] = tested on: HEY; assay: Antiproliferative activity against human HEY cells assessed as reduction in cell viability after 72 hrs MTT assay; type: functional, cell-based; outline: as §3
[10] = tested on: SK-OV-3; assay: Antiproliferative activity against human SK-OV-3 cells assessed as decrease in number of colonies at 75nM after 3 weeks by crystal violet staining based assay; type: functional, cell-based
Outline: (§4)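 Soft agar colony assay: wells pre-coated with 0.6% agar in complete medium, with cells overlaid in medium containing 0.3% agar. Fresh 0.3% agar medium was added every 3–5 days. Inhibitor was 75 nM for SKOV-3 and OVCAR-3. After 3 weeks, colonies were crystal violet stained and counted above 100 μm diameter (SKOV-3, A2780) or 50 μm (OVCAR-3), reported as colonies per well.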

[11] = tested on: OVCAR-3; assay: Antiproliferative activity against human OVCAR-3 cells assessed as decrease in number of colonies at 75nM after 3 weeks by crystal violet staining based assay; type: functional, cell-based; outline: as §4
[12] = tested on: HEY; assay: Antiproliferative activity against human HEY cells assessed as decrease in number of colonies at 75nM after 3 weeks by crystal violet staining based assay; type: functional, cell-based
[13] = tested on: A2780; assay: Antiproliferative activity against human A2780 cells assessed as decrease in number of colonies at 75nM after 3 weeks by crystal violet staining based assay; type: functional, cell-based; outline: as §4
[14] = tested on: SK-OV-3; assay: Antitumor activity against human SK-OV-3 cells xenografted in NSG mouse assessed as reduction tumor volume at 4.5 mg/kg/day, po for 4 weeks relative to control; type: functional; design: scale not given: the % may be the effect or the level left
Outline: (§5)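 Female NSG mice aged 6–7 weeks received 4 × 10^6 SKOV-3 cells in serum-free medium s.c. on the right flank. At about 100 mm3, mice were grouped 5 per group and gavaged daily at 0, 1.5, 3 or 4.5 mg/kg for 28 days. Caliper volume was calculated as lw2/2, with body weights tracked and endpoint tumors weighed; mean ± SD.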

[15] = tested on: SK-OV-3; assay: Antitumor activity against human SK-OV-3 cells xenografted in NSG mouse assessed as reduction tumor weight at 4.5 mg/kg/day, po for 4 weeks relative to control; type: functional; design: scale not given: the % may be the effect or the level left; outline: as §5
[16] = Toxicity in NSG mouse xenografted with SK-OV-3 cells assessed as reduction in body weight at 4.5 mg/kg/day, po for 4 weeks relative to control; type: organism-based; design: scale not given: the % may be the effect or the level left; conditions: in vivo, 672 h; outline: as §5
[17] = Antitumor activity against human derived High-grade serous ovarian cancer cell xenografted in NSG mouse model of OVC-PDX2 assessed as decrease in tumor volume at 4 mg/kg/day, po 30 days relative to control; type: functional, Ovarian carcinoma cell; design: scale not given: the % may be the effect or the level left; conditions: time 30 day
Outline: (§6)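 Serous ovarian carcinoma fragments of 1–2 mm3 were implanted s.c. on the right flank of 6–8-week female NSG mice and re-passaged at about 1 cm3. At an average of 100 mm3, mice were grouped 5 per group and gavaged with 4 mg/kg/day for 30 days. Caliper volume was calculated as lw2/2, with body weight monitored and endpoint xenografts weighed.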

[18] = Antitumor activity against human derived High-grade serous ovarian cancer cell xenografted in NSG mouse model of OVC-PDX3 assessed as decrease in tumor volume at 4 mg/kg/day, po 30 days relative to control; type: functional, Ovarian carcinoma cell; design: scale not given: the % may be the effect or the level left; conditions: time 30 day; outline: as §6
[19] = Antitumor activity against human derived High-grade serous ovarian cancer cell xenografted in NSG mouse model of OVC-PDX2 assessed as decrease in tumor weight at 4 mg/kg/day, po 30 days relative to control; type: functional, Ovarian carcinoma cell; design: scale not given: the % may be the effect or the level left; conditions: time 30 day; outline: as §6
[20] = Antitumor activity against human derived High-grade serous ovarian cancer cell xenografted in NSG mouse model of OVC-PDX3 assessed as decrease in tumor weight at 4 mg/kg/day, po 30 days relative to control; type: functional, Ovarian carcinoma cell; design: scale not given: the % may be the effect or the level left; conditions: time 30 day; outline: as §6
[21] = Toxicity in NSG mouse xenografted with human derived High-grade serous ovarian cancer cell model of OVC-PDX2 assessed as reduction in body weight at 4 mg/kg/day, po for 30 days relative to control; type: organism-based; conditions: in vivo, 720 h, time 30 day; outline: as §6
[22] = Toxicity in NSG mouse xenografted with human derived High-grade serous ovarian cancer cell model of OVC-PDX3 assessed as reduction in body weight at 4 mg/kg/day, po for 30 days relative to control; type: organism-based; conditions: in vivo, 720 h, time 30 day; outline: as §6
[23] = tested on: A2780; assay: Antiproliferative activity against human A2780 cells assessed as reduction in cell viability up to 2 uM after 72 hrs by MTT assay; type: functional, cell-based; outline: as §3
[24] = tested on: SK-OV-3; assay: Antiproliferative activity against human SK-OV-3 cells assessed as decrease in size colonies at 75nM after 3 weeks by crystal violet staining based assay; type: functional, cell-based; outline: as §4
[25] = tested on: OVCAR-3; assay: Antiproliferative activity against human OVCAR-3 cells assessed as decrease in size of colonies at 75nM after 3 weeks by crystal violet staining based assay; type: functional, cell-based; outline: as §4
[26] = tested on: HEY; assay: Antiproliferative activity against human HEY cells assessed as decrease in size of colonies at 75nM after 3 weeks by crystal violet staining based assay; type: functional, cell-based
[27] = tested on: A2780; assay: Antiproliferative activity against human A2780 cells assessed as decrease in size of colonies at 75nM after 3 weeks by crystal violet staining based assay; type: functional, cell-based; outline: as §4
[28] = tested on: SK-OV-3; assay: Upregulation of GLUT1 in human SKOV-3 cells at 2 mM after 24 hrs by immunoblotting analysis; type: functional, cell-based
[29] = tested on: OVCAR-3; assay: Upregulation of GLUT1 in human OVCAR-3 cells at 2 mM after 24 hrs by immunoblotting analysis; type: functional, cell-based
[30] = tested on: SK-OV-3; assay: […] of glycolysis in human SK-OV-3 cells ssessed as decrease in conversion of D-[5-3H(N)]-glucose to 3H2O at 2 mM incubated for 24 hrs by liquid scintillation counting; type: functional, cell-based
Outline: (§7)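 Medium was acidified to 0.2 N HCl, and 3H2O was allowed to diffuse into water for 3 days before scintillation counting. Results are given as % glucose conversion/5 × 10^5 cells/6 h, triplicates.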

[31] = tested on: OVCAR-3; assay: […] of glycolysis in human OVCAR-3 cells ssessed as decrease in conversion of D-[5-3H(N)]-glucose to 3H2O at 2 mM incubated for 24 hrs by liquid scintillation counting; type: functional, cell-based; outline: as §7
[32] = tested on: SK-OV-3; assay: Upregulation of GLUT1 in human SK-OV-3 cells at 50 nM after 24 hrs by immunoblotting analysis; type: functional, cell-based
[33] = tested on: OVCAR-3; assay: Upregulation of GLUT1 in human OVCAR-3 cells at 50 […] after 24 hrs by immunoblotting analysis; type: functional, cell-based
[34] = tested on: SK-OV-3; assay: […] of glycolysis in human SK-OV-3 cells ssessed as decrease in conversion of D-[5-3H(N)]-glucose to 3H2O at 50 nM incubated for 24 hrs by liquid scintillation counting; type: functional, cell-based; outline: as §7
[35] = tested on: OVCAR-3; assay: […] of glycolysis in human OVCAR-3 cells ssessed as decrease in conversion of D-[5-3H(N)]-glucose to 3H2O at 50 nM incubated for 24 hrs by liquid scintillation counting; type: functional, cell-based; outline: as §7
[36] = tested on: SK-OV-3; assay: Upregulation of GLUT1 in human SK-OV-3 cells at 0.25 mM after 24 hrs by immunoblotting analysis; type: functional, cell-based
[37] = tested on: OVCAR-3; assay: Upregulation of GLUT1 in human OVCAR-3 cells at 0.25 mM after 24 hrs by immunoblotting analysis; type: functional, cell-based
[38] = tested on: SK-OV-3; assay: […] of glycolysis in human SK-OV-3 cells ssessed as decrease in conversion of D-[5-3H(N)]-glucose to 3H2O at 0.25 mM incubated for 24 hrs by liquid scintillation counting; type: functional, cell-based; outline: as §7
[39] = tested on: OVCAR-3; assay: […] of glycolysis in human OVCAR-3 cells ssessed as decrease in conversion of D-[5-3H(N)]-glucose to 3H2O at 0.25 mM incubated for 24 hrs by liquid scintillation counting; type: functional, cell-based; outline: as §7

Cc1c(NC(=O)c2cc(C(N)=O)nc3cc(F)ccc23)c(C(F)(F)F)nn1Cc1ccc(C#N)cc1 [BAY-876]
Activity [1]: Dose-Dependent Effect | Activity [2]: Dose-Dependent Effect | Activity [3]: Active | Activity [4]: Active | Activity [5]: Active | Activity [6]: inactive | IC50 [7]: 0.06 µM | IC50 [8]: 0.188 µM | IC50 [9]: 1 µM | Activity [10]: Active | Activity [11]: Active | Activity [12]: Active | Activity [13]: inactive | Activity [14]: 68% | Activity [15]: 66% | Activity [16]: 18% | Activity [17]: >60% | Activity [18]: >60% | Activity [19]: 50% | Activity [20]: 71% | Activity [21]: Non-Toxic | Activity [22]: Non-Toxic | Activity [23]: inactive | Activity [24]: Active | Activity [25]: Active | Activity [26]: Active | Activity [27]: inactive

CN(C)C(=N)NC(=N)N
Activity [28]: Active | Activity [29]: Active | Activity [30]: Active | Activity [31]: Active

COc1ccc([C@@H](O)[C@@H](C)Oc2ccc([C@H]3O[C@H](c4ccc(O[C@H](C)[C@H](O)c5ccc6c(c5)OCO6)c(OC)c4)[C@H](C)[C@H]3C)cc2OC)cc1OC
Activity [32]: Active | Activity [33]: Active | Activity [34]: Active | Activity [35]: Active

CCOC(=O)[C@@]1(CCCCCCOc2ccc(Cl)cc2)CO1
Activity [36]: Active | Activity [37]: Active | Activity [38]: Active | Activity [39]: Active

From ChEMBL document CHEMBL5712904 (Cancers (Basel), 2018)
